Assay results as given in ChEMBL document CHEMBL3351723, “New derivatives of lupane triterpenoids disturb breast cancer mitochondria and induce cell death” (Bioorg Med Chem, 2014).
Calls of active or inactive are those of the source. The rule behind the calls is not given here.

Assays:
Liver microsome [1] = test: Effect on mitochondrial transmembrane potential in Wistar Han rat liver mitochondria energized with succinate assessed as mitochondrial transmembrane electropotential at 1.333 ug/mg of protein (reference value: 198.0 +/- 5.6 mV); type: functional
Method in brief: (§1)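 Isolated male Wistar rat liver mitochondria (1.5 mg protein) in 125 mM sucrose, 65 mM KCl, 5 mM KH2PO4, 2.5 mM MgCl2, 5 mM HEPES pH 7.4, 30°C, with 3 μM TPP+. Compound added for 1 min, then 10 mM succinate plus 3 μM rotenone. State 3 started with ADP (83.3 nmol/mg protein). ΔΨ read with a TPP+-selective electrode and calculated by the Kamo equation without binding correction.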

Liver microsome [2] = test: Effect on mitochondrial transmembrane potential in Wistar Han rat liver mitochondria energized with succinate assessed as mitochondrial transmembrane electropotential at 0.06 ug/mg of protein (reference value: 198.0 +/- 5.6 mV); type: functional
[3] = test system: Liver mitochondria (Rattus norvegicus); test: Effect on mitochondrial transmembrane potential in Wistar Han rat liver mitochondria energized with succinate assessed as time duration of lag phase at 0.333 ug/mg of protein (reference value: 40.5 +/- 4.5 sec)
Liver microsome [4] = test: Effect on mitochondrial transmembrane potential in Wistar Han rat liver mitochondria energized with succinate assessed as time duration of lag phase at 0.067 ug/mg of protein (reference value: 40.5 +/- 4.5 sec); type: functional; method in brief: as §1
[5] = test system: Liver mitochondria (Rattus norvegicus); test: Effect on mitochondrial transmembrane potential in Wistar Han rat liver mitochondria energized with succinate assessed as time duration of lag phase at 1.333 ug/mg of protein (reference value: 40.5 +/- 4.5 sec)
[6] = test system: Liver mitochondria (Rattus norvegicus); test: Effect on mitochondrial transmembrane potential in Wistar Han rat liver mitochondria energized with succinate assessed as time duration of lag phase at 0.667 ug/mg of protein (reference value: 40.5 +/- 4.5 sec)
Liver microsome [7] = test: Effect on mitochondrial transmembrane potential in Wistar Han rat liver mitochondria energized with succinate assessed as ADP depolarization at 0.133 ug/mg of protein (reference value: 23.9 +/- 3.3 mV); type: functional
Liver microsome [8] = test: Effect on mitochondrial transmembrane potential in Wistar Han rat liver mitochondria energized with succinate assessed as ADP depolarization at 0.067 ug/mg of protein (reference value: 23.9 +/- 3.3 mV); type: functional
Liver microsome [9] = test: Effect on mitochondrial transmembrane potential in Wistar Han rat liver mitochondria energized with succinate assessed as time duration of lag phase at 1.333 ug/mg of protein Rvb = 46.7 +/- 3.9 sec); type: functional; method in brief: as §1
Liver microsome [10] = test: Effect on mitochondrial transmembrane potential in Wistar Han rat liver mitochondria energized with succinate assessed as time duration of lag phase at 0.333 ug/mg of protein Rvb = 46.7 +/- 3.9 sec); type: functional; method in brief: as §1
Liver microsome [11] = test: Effect on mitochondrial transmembrane potential in Wistar Han rat liver mitochondria energized with succinate assessed as time duration of lag phase at 0.067 ug/mg of protein (reference value: 46.7 +/- 3.9 sec); type: functional; method in brief: as §1
Liver microsome [12] = test: Effect on mitochondrial transmembrane potential in Wistar Han rat liver mitochondria energized with succinate assessed as time duration of lag phase at 0.133 ug/mg of protein Rvb = 46.7 +/- 3.9 sec); type: functional; method in brief: as §1
Liver microsome [13] = test: Effect on mitochondrial transmembrane potential in Wistar Han rat liver mitochondria energized with succinate assessed as mitochondrial transmembrane electropotential at 0.133 ug/mg of protein (reference value: 220.6 +/- 2.5 mV); type: functional
Liver microsome [14] = test: Effect on mitochondrial transmembrane potential in Wistar Han rat liver mitochondria energized with succinate assessed as time duration of lag phase at 1.333 ug/mg of protein (reference value: 82.8 +/- 23.5 sec); type: functional; method in brief: as §1
Liver microsome [15] = test: Effect on mitochondrial transmembrane potential in Wistar Han rat liver mitochondria energized with succinate assessed as mitochondrial transmembrane electropotential at 1.333 ug/mg of protein (reference value: 216.0 +/- 7.4 mV); type: functional; method in brief: as §1
Liver microsome [16] = test: Effect on mitochondrial transmembrane potential in Wistar Han rat liver mitochondria energized with succinate assessed as time duration of lag phase at 0.067 ug/mg of protein (reference value: 82.8 +/- 23.5 sec); type: functional; method in brief: as §1
Liver microsome [17] = test: Effect on mitochondrial transmembrane potential in Wistar Han rat liver mitochondria energized with succinate assessed as time duration of lag phase at 0.667 ug/mg of protein (reference value: 82.8 +/- 23.5 sec); type: functional; method in brief: as §1
Liver microsome [18] = test: Effect on mitochondrial transmembrane potential in Wistar Han rat liver mitochondria energized with succinate assessed as ADP depolarization at 0.333 ug/mg of protein (reference value: 25.3 +/- 2.1 mV); type: functional
[19] = Induction of apoptosis in human MCF12A cells assessed as distribution of mitochondrial polarization and morphology at 0.25 ug/ml after 6 hrs by confocal microscopy; type: cell-based; settings: mcf-12a
Method in brief: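 Cells were seeded on glass coverslips and left to attach for 24 h. They were then exposed to vehicle or 0.25 μg/ml compound for 6 h. For the last 30 min they were loaded with 100 nM TMRM in saline buffer with 15 mM glucose, and the probe was kept present during imaging. Mitochondrial polarization and morphology were imaged by fluorescence microscopy, and the TMRM fluorescence standard deviation was quantified. Four independent preparations, mean ± SEM.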

Liver microsome [20] = test: Effect on mitochondrial transmembrane potential in Wistar Han rat liver mitochondria energized with succinate assessed as ADP depolarization at 0.667 ug/mg of protein (reference value: 25.3 +/- 2.1 mV); type: functional
Liver microsome [21] = test: Effect on mitochondrial transmembrane potential in Wistar Han rat liver mitochondria energized with succinate assessed as mitochondrial transmembrane electropotential at 0.667 ug/mg of protein (reference value: 204.2 +/- 5.6 mV); type: functional
Liver microsome [22] = test: Effect on mitochondrial transmembrane potential in Wistar Han rat liver mitochondria energized with succinate assessed as time duration of lag phase at 0.133 ug/mg of protein (reference value: 33.0 +/- 4.6 sec); type: functional; method in brief: as §1
Liver microsome [23] = test: Effect on mitochondrial transmembrane potential in Wistar Han rat liver mitochondria energized with succinate assessed as ADP depolarization at 1.333 ug/mg of protein (reference value: 25.3 +/- 2.1 mV); type: functional
MCF7 = test: Cytotoxicity against human MCF7 cells at 0.125 to 2 ug/ml after 1 to 5 days by sulforhodamine B assay; type: functional, cell-based
Method in brief: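 Sulforhodamine B growth assay in high-glucose DMEM with 10% FBS. Cancer cells seeded at 1×10^4 cells/ml; compound (0.125–2 μg/ml) added 24 h after seeding and left for 1, 3 or 5 days. Cells fixed, total mass stained. Expressed as % of untreated cells at the same time point. Mean ± SEM, five independent experiments.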

Liver microsome [24] = test: Effect on mitochondrial transmembrane potential in Wistar Han rat liver mitochondria energized with succinate assessed as ADP depolarization at 0.067 ug/mg of protein (reference value: 25.3 +/- 2.1 mV); type: functional

Compound `C=C(C)[C@@H]1CC[C@]2(COC(=O)C(CC)[n+]3ccc(N(C)C)cc3)CC[C@]3(C)[C@H](CC[C@@H]4[C@@]5(C)CC[C@H](OC(=O)C(CC)[n+]6ccc(N(C)C)cc6)C(C)(C)[C@@H]5CC[C@]43C)[C@@H]12` (stereo not given in full) has an Activity (Liver microsome [1]) of 190 mV, an Activity (Liver microsome [2]) of 198 mV and a TIME [3] of 0.0121 h. The TIME (Liver microsome [4]) was 0.0123 h, the TIME [5] was 0.0136 h and the TIME [6] was 0.0117 h. For the same compound, the Activity (Liver microsome [7]) was 23.2 mV and the Activity (Liver microsome [8]) was 22.3 mV.

With `C=C(C)[C@@H]1CC[C@]2(COC(=O)C[N+](C)(C)C(C)C)CC[C@]3(C)[C@H](CC[C@@H]4[C@@]5(C)CC[C@H](OC(=O)C[N+](C)(C)C(C)C)C(C)(C)[C@@H]5CC[C@]43C)[C@@H]12.[Cl-].[Cl-]` the TIME (Liver microsome [9]) was 0.0144 h, the TIME (Liver microsome [10]) was 0.0129 h and the TIME (Liver microsome [11]) was 0.0139 h. It also gave a TIME (Liver microsome [12]) of 0.0137 h and an Activity (Liver microsome [13]) of 217 mV.

`C=C(C)[C@@H]1CC[C@]2(COC(=O)C[n+]3ccc(N(C)C)cc3)CC[C@]3(C)[C@H](CC[C@@H]4[C@@]5(C)CC[C@H](OC(=O)C[n+]6ccc(N(C)C)cc6)C(C)(C)[C@@H]5CC[C@]43C)[C@@H]12.[Cl-].[Cl-]` showed a TIME (Liver microsome [14]) of 0.033 h, an Activity (Liver microsome [15]) of 201 mV and a TIME (Liver microsome [16]) of 0.0219 h. It also gave a TIME (Liver microsome [17]) of 0.026 h.

For `C=C(C)[C@@H]1CC[C@]2(COC(=O)CC[n+]3ccc(N(C)C)cc3)CC[C@]3(C)[C@H](CC[C@@H]4[C@@]5(C)CC[C@H](OC(=O)CC[n+]6ccc(N(C)C)cc6)C(C)(C)[C@@H]5CC[C@]43C)[C@@H]12.[Cl-].[Cl-]`, the Activity (Liver microsome [18]) was 27.1 mV, the Activity [19] was “Non-toxic” and the Activity (Liver microsome [20]) was 23.1 mV. For the same compound, the Activity (Liver microsome [21]) was 205 mV, the TIME (Liver microsome [22]) was 0.00867 h and the Activity (Liver microsome [23]) was 20.3 mV. The inhibition (MCF7) was “Active” and the Activity (Liver microsome [24]) was 24.7 mV.
